Screening results as filed in PubChem.
These entries were drawn from the full list.
Apaf1 activ – activators of human Apaf-1 apoptosome, primary screen, biochemical, DEVD-Rh110 fluorescence, uHTS. activity change, negative = activation, % at 20 µM. hit rate 0.31% among 330,000. AID 489031, 2010. Apaf-1 apoptosome caspase-3 activation; stronger effect = lower value;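 active = activity change at or below -40% at 20 µM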
Target sequence (O14727 whole entry, looked up): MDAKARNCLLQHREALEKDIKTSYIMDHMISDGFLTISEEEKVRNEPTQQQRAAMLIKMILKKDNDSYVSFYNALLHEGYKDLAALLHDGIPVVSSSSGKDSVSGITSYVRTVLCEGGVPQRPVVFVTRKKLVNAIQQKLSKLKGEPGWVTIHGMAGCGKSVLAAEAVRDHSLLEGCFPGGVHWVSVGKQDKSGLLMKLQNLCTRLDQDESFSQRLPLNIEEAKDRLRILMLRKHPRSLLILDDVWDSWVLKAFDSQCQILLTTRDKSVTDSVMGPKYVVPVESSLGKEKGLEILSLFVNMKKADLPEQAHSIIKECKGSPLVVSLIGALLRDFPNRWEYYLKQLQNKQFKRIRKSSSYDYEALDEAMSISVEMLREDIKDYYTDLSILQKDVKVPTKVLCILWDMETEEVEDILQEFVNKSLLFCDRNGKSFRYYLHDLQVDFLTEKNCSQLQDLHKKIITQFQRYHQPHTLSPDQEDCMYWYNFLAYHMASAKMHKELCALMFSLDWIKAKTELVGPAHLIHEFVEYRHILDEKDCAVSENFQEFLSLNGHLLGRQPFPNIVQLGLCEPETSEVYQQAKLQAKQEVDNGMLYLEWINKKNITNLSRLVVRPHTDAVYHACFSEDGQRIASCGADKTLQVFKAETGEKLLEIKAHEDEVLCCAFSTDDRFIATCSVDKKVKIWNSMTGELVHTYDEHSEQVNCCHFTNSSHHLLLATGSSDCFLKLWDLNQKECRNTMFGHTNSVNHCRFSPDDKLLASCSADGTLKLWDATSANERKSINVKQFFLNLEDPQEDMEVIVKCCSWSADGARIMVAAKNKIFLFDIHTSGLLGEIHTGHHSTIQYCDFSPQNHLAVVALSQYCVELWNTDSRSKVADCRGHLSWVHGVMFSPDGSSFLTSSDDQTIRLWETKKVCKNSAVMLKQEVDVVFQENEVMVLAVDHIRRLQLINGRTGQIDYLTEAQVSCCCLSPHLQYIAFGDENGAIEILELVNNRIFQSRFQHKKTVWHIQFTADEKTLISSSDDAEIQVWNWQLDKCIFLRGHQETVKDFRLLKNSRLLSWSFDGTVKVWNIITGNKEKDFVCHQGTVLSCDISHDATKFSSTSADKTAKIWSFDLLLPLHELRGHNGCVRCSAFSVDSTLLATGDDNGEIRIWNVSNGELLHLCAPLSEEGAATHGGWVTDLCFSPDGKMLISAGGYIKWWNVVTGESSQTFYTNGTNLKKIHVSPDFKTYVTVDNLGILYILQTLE
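Material: reconstituted apoptosome of Apaf-1, cytochrome c, caspase-9, procaspase-3; times: 30 min preincubation, 50 min reaction, room temperature; measured by: fluorescence, 540 nm emission, 480 nm excitation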
Rh110 interf act – Rh110 fluorescence interference by putative Apaf-1 activators, confirmation, artefact control for Apaf-1 activator project, biochemical, 20 µM; shares compounds with Apaf1 activ; quenched caspase reaction, Ex480/Em540; fluorescence interference (activity change), % at 20 µM, hits read low; 980 tested, under 10 active;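 active = mean activity change at or below -40% when tested at 20 µM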
Apaf-1 act conf2 – Apaf-1 activators, single-dose retest, confirmation, biochemical, fluorescence, DEVD-Rh110, 20 µM | shares compounds with Apaf1 activ | reconstituted apoptosome caspase-3 activity; stronger effect = lower value | activity change, negative = activation, % at 20 µM | hit rate 5% among 980 | AID 504617, 2011;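 active = mean activity change at or below -40%, meaning activation of 40% or more, at 20 µM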
Fluor interf act – fluorescence interference of Apaf-1 activator hits, dose response, artefact control for Apaf-1 activator project. shares compounds with Apaf1 activ. 55 tested, under 10 active. fluorescence interference counterscreen, Apaf-1 activator assay. EC50, µM; call rule not given here
Numbers stand for hits; i = inactive; nt = no result shown.

SMILES	Apaf1 activ	Rh110 interf act	Apaf-1 act conf2	others
CCn1c2ccccc2c2nnc(SCC(=O)c3c(N)n(C)c(=O)n(C)c3=O)nc21	i	nt	nt
Cc1cc(C)c2c(=O)c(/C=C3\NC(=S)NC3=O)coc2c1	-99.0	i	-63.1	Fluor interf act=i
Cc1ccc(C(=O)NC(=S)NNC(=O)c2cccc([N+](=O)[O-])c2)cc1	-116.0	i	i
OCCN1CCN(CCCN2c3ccccc3Sc3ccc(C(F)(F)F)cc32)CC1	i	nt	nt
CCOc1ccc(C(=O)/C=C/Nc2ccc(S(=O)(=O)N=C(N)N)cc2)cc1	-159.8	i	-74.0	Fluor interf act=i
O=C(c1ccc2nc(-c3ccco3)c(-c3ccco3)nc2c1)N1CCN(c2ccccc2)CC1	i	nt	nt
O=C(NCC(F)(F)F)c1ccc(S(=O)(=O)Nc2ccccc2N2CCCC2)cc1	i	nt	nt
COc1ccc(N2CCN(Cc3nc4scc(-c5ccccc5)c4c(=O)[nH]3)CC2)cc1	i	nt	nt
CCOC(=O)C(=O)Nc1cc(Cl)ccc1C	-54.4	i	i
NS(=O)(=O)c1cccc(NC(=O)CCS(=O)(=O)c2ccc(Cl)cc2)c1	-253.5	i	i
C#CCOCCOCCOCCNc1nc(N2CCN(C(=O)CCCCCCCCCCNC(=O)[C@H]([C@@H](C)CC)n3cc(CCCCCN)nn3)CC2)nc(N2CCN(C(=O)CCCCCCCCCCNC(=O)[C@H](CCCCN)n3cc(CCCC(=O)O)nn3)CC2)n1	i	nt	nt
Cc1ccc2c(c1)c1ccc3c(c1n2C)C(=O)C=CC3=O	i	nt	nt
O=C(c1ccc(OCCN2CCCCC2)cc1)c1c(-c2ccc(O)cc2)sc2cc(O)ccc12	i	nt	nt
COc1ccc(OCC(=O)N/N=C(\C)c2cccs2)cc1	-81	i	i
O=C(Nc1ncccn1)c1cccc(F)c1	-48	i	i
COc1ccc(NC2=C(NCCO)C(=O)c3ccccc3C2=O)cc1	i	nt	nt
CCc1cc[n+](C2=C([O-])c3ccccc3C(=O)/C2=N\S(=O)(=O)c2cccs2)cc1	i	nt	nt
Fc1ccc(/C=N/Nc2nc3ccccc3[nH]2)cc1F	-64	i	i
CCCCNC(=O)C(C)N(CCN(C)C)C(=O)CCCN1C(=O)NC(c2ccc([N+](=O)[O-])cc2)C(C(=O)OCc2ccccc2)=C1C (stereo unspecified)	i	nt	nt
O=[N+]([O-])c1cccc(C=Nc2cccc3ccccc23)c1O	i	nt	nt
COc1ccc(CN(CCN(C)C)c2ccccn2)cc1	i	nt	nt
CC(=O)[C@@]1(O)CCC2C3C=CC4=CC(=O)CC[C@]4(C)C3CC[C@@]21C (stereo partly specified)	-287	i	i
COc1ccc(CC(=O)Nc2ccc(-c3nc4cc(C)ccc4o3)c(O)c2)cc1OC	i	nt	nt
CC[C@@H](C)[C@H](CNC)NC[C@@H](Cc1cccc2ccccc12)NCCc1cccc(C(F)(F)F)c1	i	nt	nt
O=C(c1cccc(S(=O)(=O)NCc2ccccc2)c1)N1CCN(c2cccc(C(F)(F)F)c2)CC1	i	nt	nt
SMILES	Apaf1 activ	Rh110 interf act	Apaf-1 act conf2	others
CC1CC(C)(C)CC2(C1)NC(=O)N(CC(=O)Nc1ccc3[nH]c(=O)[nH]c3c1)C2=O (stereo unspecified)	i	nt	nt
Cc1oc2cc(OCC(=O)O)ccc2c(=O)c1Oc1ccccc1	-100	i	i
COCCNC(=O)c1c[nH]c2ccc(S(=O)(=O)N(C)c3ccc(C)c(C)c3)cc2c1=O	-68	i	i
CC(C)[C@H](CN1CCC[C@H]1CN1C(N)=NC[C@H]1C(C)C)N1C[C@@H](Cc2ccccc2)N(CCCC2CCCC2)C1=N	i	nt	nt
O=C1C(=C(O)c2ccccc2)C(=O)c2ccccc21	i	nt	nt
Nc1scc2c(C(=O)N/N=C/c3ccc(Cl)cc3)nn(-c3ccccc3)c(=O)c12	i	nt	nt
C[n+]1ccccc1/C=N/O	i	nt	nt
CCC(=O)Nc1c(S(=O)(=O)c2ccc(C)cc2)c2nc3ccccc3nc2n1C(C)c1ccccc1 (stereo unspecified)	i	nt	nt
O=C(O)c1cccc(-c2ccc(/C=c3/sc4nc5ccccc5n4c3=O)o2)c1	-195	i	i	Fluor interf act=i
Nc1ccccc1C(=O)Nc1cccc2ccccc12	-113.8	i	i
COC(=O)C1=C(C)N(Cc2ccccc2)C(=NCCc2c[nH]c3ccccc23)N[C@H]1c1ccccc1	i	nt	nt
O=C(NN=c1c(=O)c2ccccc2c1=O)c1ccccc1	i	nt	nt
O/N=C/c1ccc2ccccc2n1	-50	i	i
COc1cc(/C=C2\C(=O)N(CCC#N)N=C2C)ccc1OCC(=O)Nc1ccccc1	i	nt	nt
CCCc1cc(=O)oc2c3c(c4c(c12)OC(C)(C)C=C4)OC(C)C(C)C3O (stereo unspecified)	i	nt	nt
COc1ccc(CNC(=O)c2c(N)n(CCCN3CCOCC3)c3nc4ccccc4nc23)cc1	i	nt	nt
O=C1C(Cl)=C(N2CCCCC2)C(=O)C(Cl)=C1c1cnc(N2CCCCC2)s1	i	nt	nt
CC(=O)[C@H]1CC[C@H]2[C@@H]3CCC4=CC(=O)CC[C@]4(C)[C@H]3CC[C@]12C	i	nt	nt
CC(C)n1cnc2c(NCc3ccccc3)cc(N[C@H](C)CO)cc21	i	nt	nt
C#CCOCCOCCOCCNc1nc(N2CCN(C(=O)CCCCCCCCCCNC(=O)Cn3cc(CCCCCN)nn3)CC2)nc(N2CCN(C(=O)CCCCCCCCCCNC(=O)Cn3cc(C[C@@H](C)O)nn3)CC2)n1	i	nt	nt
Cc1ccc(S(=O)(=O)/N=C2\C(=O)c3ccccc3C([O-])=C2n2cc[n+](CCC(C)C)c2)cc1	i	nt	nt
O=C(Cn1c(-c2ccccn2)nc2ccccc21)N/N=C/c1ccccn1	-44	i	i
CCc1nc2ccc(C(=O)N3CCN(c4ccccc4)CC3)cc2nc1CC	-505	i	i
COCCn1c(=S)[nH]c2cc(C(=O)N3CCN(c4cccc(Cl)c4)CC3)ccc2c1=O	-324	i	i
O=C(c1ccccc1)[C@@H]1[C@@H](C(=O)c2ccc(F)cc2)[C@@]2(C(=O)Nc3ccccc32)[C@H]2c3ccccc3C=CN12	i	nt	nt
SMILES	Apaf1 activ	Rh110 interf act	Apaf-1 act conf2	others
Cc1cccc(NC(=O)NC2CCCc3ccccc32)c1 (stereo unspecified)	-378.7	i	i
CCOc1ccc(NC(=O)CCS(=O)(=O)c2ccc(Br)cc2)cc1	-109.0	nt	nt
COc1ccc2nc(C)cc(N/N=C/c3ccc(F)cc3)c2c1	i	nt	nt
COc1cc2sc3ccc(-c4ccc(N(C)C)nc4)cc3c(=O)c2cc1OC	i	nt	nt
COC(=O)C1=C(C)N(Cc2ccccc2)C(=NCc2cccc(Cl)c2)N[C@H]1c1cccc(F)c1	i	nt	nt
CC1(C)CC(=O)c2c(-c3cccnc3)n[nH]c2C1	i	nt	nt
Cc1ccc(S(=O)(=O)N(C)C)cc1NC(=O)c1ccccc1SCC(=O)N1CCCC1	i	nt	nt
CCc1ccc(OCCNc2cc(N3CCNC(C)C3)ccc2[N+](=O)[O-])cc1 (stereo unspecified)	i	nt	nt
